Test [1] has as its system Rattus norvegicus. Put plainly: Decrease in triglyceride level in Fischer 344 rat plasma at 56 umol/kg, ip after 24 hrs. The class given is functional. Set-up: scale not given: the % may be the effect or the level left. The essentials:
(§1)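 Male Fischer-344 rats (180-220 g) made hyperlipidemic with Triton WR 1339 (200 mg/kg ip, aqueous); 1 h later compound (56 µmol/kg) in saline or saline alone given ip. Aortic blood taken at 24 h; plasma total cholesterol, LDL-C and triglycerides measured with kits in duplicate; mean of 8-10 rats per compound.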

The subject of the next test is Liver microsomes. The experiment in a line: Inhibition of lipid peroxidation in heat-inactivated rat liver microsomes after 45 mins. The class given is functional, Microsome. The method in brief: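 Heat-inactivated liver microsomes from untreated rats (2.5 mg protein/mL) with 0.2 mM ascorbate in Tris-HCl/KCl (50/150 mM, pH 7.4), compound 10 µM-1 mM in DMSO; started with FeSO4 (10 µM), 37 °C 45 min. TBAR read at 535 vs 600 nm; duplicates; IC50 as mean concentration giving 50% inhibition of peroxidation.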

The next test addresses T1, Squalene synthase (Rattus norvegicus, UniProt Q02769).
T1 sequence (Q02769 whole entry): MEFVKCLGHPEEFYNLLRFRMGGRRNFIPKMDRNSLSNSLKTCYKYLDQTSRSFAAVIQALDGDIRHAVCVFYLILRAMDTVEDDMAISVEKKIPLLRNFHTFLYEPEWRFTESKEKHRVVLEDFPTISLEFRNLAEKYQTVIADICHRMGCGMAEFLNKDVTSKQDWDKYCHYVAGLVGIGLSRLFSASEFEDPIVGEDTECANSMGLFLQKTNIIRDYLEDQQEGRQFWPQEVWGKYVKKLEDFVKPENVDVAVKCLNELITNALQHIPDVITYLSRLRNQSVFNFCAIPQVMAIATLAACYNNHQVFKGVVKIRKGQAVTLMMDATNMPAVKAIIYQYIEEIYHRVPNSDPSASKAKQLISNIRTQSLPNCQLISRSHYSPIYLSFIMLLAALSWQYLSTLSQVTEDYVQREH
The experiment in a line: Inhibition of squalene synthase in rat liver microsome measured by conversion of [3H]FPP to squalene. Type of test: microsomes. The essentials: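 Rat liver microsomes (18 µg protein/mL) in 50 mM phosphate pH 7.4 with 10 mM MgCl2, 0.5 mM NADPH, compound in ethanol; preincubated 10 min 37 °C, started with [3H]FPP (0.5 µM), 10 min 37 °C. Stopped with ethanolic KOH, 65 °C 30 min, petroleum ether extract counted by scintillation; triplicates, IC50 from mean.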
Background: Liver microsomes are a subcellular fraction often used to study metabolism.

In test [2] the test system is Rattus norvegicus. The experiment in a line: Decrease in total cholesterol level in Fischer 344 rat plasma at 56 umol/kg, ip after 24 hrs. Type of test: functional. Set-up: scale not given: the % may be the effect or the level left. The essentials:
as §1

In test [3] the test system is Rattus norvegicus. The experiment in a line: Decrease in LDL-cholesterol level in Fischer 344 rat plasma at 56 umol/kg, ip after 24 hrs. Set-up: scale not given: the % may be the effect or the level left. The class given is functional. The method in brief:
as §1

The IC50 is the point on the concentration scale where inhibition reaches its midpoint.

Turning to `CN1CC(O)(c2ccc(-c3ccccc3)cc2)OC2CCCCC21` (stereo not given), the Activity in the test with Rattus norvegicus [1] came to 49%; with Rattus norvegicus [2] it was 54%; in the test on Rattus norvegicus [3] it was 51%. Moreover, the concentration for half-maximal inhibition (IC50) worked out at 450 µM in the test on Liver microsomes and 36 µM against Squalene synthase.
For the compound `CN1CCOC(O)(c2ccc(-c3cccs3)cc2)C1` (stereo not given), the Activity is 38% in the test on Rattus norvegicus [1], 48% with Rattus norvegicus [2] and 61% in the test with Rattus norvegicus [3]. Further, the IC50 is 87 µM in the test with Liver microsomes and 5 µM against Squalene synthase.
`OC1(c2ccc(-c3ccccc3F)cc2)CN2CCCCC2CO1` (stereo not given): the Activity came out at 15% in the test with Rattus norvegicus [1], 5% with Rattus norvegicus [2] and 11% in the test with Rattus norvegicus [3]. The values for the IC50 with Liver microsomes and against Squalene synthase were 390 µM and 10 µM, respectively.
In the same order, the values of `OC1(c2ccc(-c3cccs3)cc2)CN2CCCCC2CO1` (stereo not given) are 29%, 43%, 46%, 174 µM and 7 µM.
For the compound `CN1CCOC(O)(c2ccc(-c3ccc(Br)s3)cc2)C1` (stereo not given), the results for the Activity with Rattus norvegicus [1], with Rattus norvegicus [2] and in the test on Rattus norvegicus [3] were 35%, 43% and 26%, respectively. Moreover, the values for the IC50 in the test on Liver microsomes and against Squalene synthase were 51 µM and 13 µM, respectively.
In the same order, the values of `OC1(c2ccc(-c3ccc(Br)s3)cc2)CN2CCCCC2CO1` (stereo not given) are 37%, 36%, 35%, 164 µM and 7 µM.
Consider `CN1CCOC(O)(c2ccc(-c3nc4ccccc4s3)cc2)C1` (stereo not given), for which the values for the Activity in the test on Rattus norvegicus [1], in the test with Rattus norvegicus [2] and in the test on Rattus norvegicus [3] were 44%, 46% and 53%, respectively. Besides, the IC50 in the test with Liver microsomes is 113 µM; against Squalene synthase, 2 µM.
On to `CN1CC(O)(c2ccc(-c3nc4ccccc4s3)cc2)OC2CCCCC21` (stereo not given), for which the Activity came out at 0% with Rattus norvegicus [1], 0% with Rattus norvegicus [2] and 24% in the test with Rattus norvegicus [3]. Moreover, the IC50 in the test with Liver microsomes is 202 µM; on Squalene synthase, 6 µM.
In the case of `CN1CC(O)(c2ccc(-c3cccs3)cc2)OC2CCCCC21` (stereo not given), the Activity is reported as 47% in the test on Rattus norvegicus [1], 45% in the test on Rattus norvegicus [2] and 46% in the test with Rattus norvegicus [3]. The IC50 in the test on Liver microsomes was 20 µM; against Squalene synthase, 10 µM.
With `OC1(c2ccc(-c3ccc(Cl)cc3)cc2)CN2CCCCC2CO1` (stereo not given), the values for the Activity in the test with Rattus norvegicus [1], with Rattus norvegicus [2] and in the test with Rattus norvegicus [3] were 52%, 44% and 35%, respectively. Besides, the IC50 in the test on Liver microsomes came to 178 µM; against Squalene synthase, 15 µM.
Consider `CN1CCOC(O)(c2ccc(-c3ccc(Br)cc3)cc2)C1` (stereo not given), for which the Activity is reported as 51% in the test with Rattus norvegicus [1], 47% with Rattus norvegicus [2] and 36% in the test on Rattus norvegicus [3]. Further, the figures for the IC50 with Liver microsomes and against Squalene synthase were 220 µM and 6 µM, respectively.
Consider `OC1(c2ccc(-c3nc4ccccc4s3)cc2)CN2CCCCC2CO1` (stereo not given), for which the Activity in the test on Rattus norvegicus [1] was found to be 46%; in the test on Rattus norvegicus [2], 55%; in the test on Rattus norvegicus [3], 41%. For the same compound, the IC50 with Liver microsomes was 187 µM; against Squalene synthase, 5 µM.
For `CN1CC(O)(c2ccc(-c3ccccc3F)cc2)OC2CCCCC21` (stereo not given), in that order: 25%, 18%, 47%, 490 µM and 42 µM.
In the same order, the values of `OC1(c2ccc(-c3ccc(Br)cc3)cc2)CN2CCCCC2CO1` (stereo not given) are 17%, 17%, 6%, 139 µM and 3 µM.
As for `CN1CCOC(O)(c2ccc(-c3ccc(F)cc3)cc2)C1` (stereo not given), the Activity in the test on Rattus norvegicus [1] is 18%; in the test with Rattus norvegicus [2], 23%; in the test with Rattus norvegicus [3], 36%. Also, the IC50 turned out to be 330 µM in the test on Liver microsomes and 23 µM at Squalene synthase.
As for `CN1CCOC(O)(c2ccc(-c3ccc(Cl)cc3)cc2)C1` (stereo not given), the Activity is on record as 70% in the test with Rattus norvegicus [1], 63% in the test with Rattus norvegicus [2] and 57% with Rattus norvegicus [3]. The IC50 in the test on Liver microsomes is 111 µM; on Squalene synthase, 9 µM.
In the same order, the values of `CN1CC(O)(c2ccc(-c3ccc(Cl)cc3)cc2)OC2CCCCC21` (stereo not given) are 41%, 11%, 29%, 180 µM and 9 µM.
For `CN1CC(O)(c2ccc(-c3ccc(F)cc3)cc2)OC2CCCCC21` (stereo not given), the Activity in the test on Rattus norvegicus [1] came out at 94%; with Rattus norvegicus [2], 41%; in the test on Rattus norvegicus [3] it was 33%. The results for the IC50 in the test with Liver microsomes and at Squalene synthase were 420 µM and 28 µM, respectively.
For `OC1(c2ccc(-c3ccc(F)cc3)cc2)CN2CCCCC2CO1` (stereo not given), in that order: 95%, 27%, 11%, 162 µM and 10 µM.
As for `CN1CC(O)(c2ccc(-c3ccc(Br)s3)cc2)OC2CCCCC21` (stereo not given), the Activity was 26% with Rattus norvegicus [1], 35% in the test with Rattus norvegicus [2] and 45% with Rattus norvegicus [3]. Also, the IC50 came to 160 µM in the test on Liver microsomes and 1 µM at Squalene synthase.
For `CN1CCOC(O)(c2ccc(-c3ccccc3F)cc2)C1` (stereo not given), the results for the Activity with Rattus norvegicus [1], with Rattus norvegicus [2] and in the test with Rattus norvegicus [3] were 64%, 67% and 82%, respectively. The IC50 worked out at 182 µM in the test on Liver microsomes and 40 µM at Squalene synthase.
For `CN1CC(O)(c2ccc(-c3ccc(Br)cc3)cc2)OC2CCCCC21` (stereo not given), the Activity is reported as 7% with Rattus norvegicus [1], 23% in the test with Rattus norvegicus [2] and 53% in the test with Rattus norvegicus [3]. Moreover, the IC50 with Liver microsomes came out at 200 µM; at Squalene synthase, 4 µM.

The record behind these values is ChEMBL document CHEMBL1140077, “Lipid-lowering (hetero)aromatic tetrahydro-1,4-oxazine derivatives with antioxidant and squalene synthase inhibitory activity” (J Med Chem, 2008).
